The source made the active and inactive calls. No cut-off for these calls is given here.
Assays:
Autotaxin [1] = molecular target: T1, Autotaxin (Homo sapiens, UniProt Q13822); test: Noncompetitive type inhibition of human autotaxin at enzyme-substrate complex isolated from […] assessed as blockade of FS3 substrate hydrolysis by FRET assay
Procedure, shortened: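 ATX source: ~10× concentrated serum-free conditioned medium from MDA-MB-435 cells, buffer-exchanged into 50 mM Tris pH 7.4 with 20% ethylene glycol. FS-3 300 nM–20 μM with three inhibitor levels, including zero. Buffer: 50 mM Tris pH 8.0, 140 mM NaCl, 5 mM KCl, 1 mM CaCl2/MgCl2, 30 μM stripped BSA. Run at 37 °C, ex485/em528. Ki′ from simultaneous nonlinear fit to four inhibition models; lowest residual error chosen.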

[2] = molecular target: T2, Glycerophosphocholine cholinephosphodiesterase ENPP6 (Homo sapiens) (UniProt Q6UWR7); test: Inhibition of NPP6 expressed in HEK293 cells assessed as para-nitrophenylphosphoryl choline hydrolysis; format: cell-based
T2 sequence (whole entry): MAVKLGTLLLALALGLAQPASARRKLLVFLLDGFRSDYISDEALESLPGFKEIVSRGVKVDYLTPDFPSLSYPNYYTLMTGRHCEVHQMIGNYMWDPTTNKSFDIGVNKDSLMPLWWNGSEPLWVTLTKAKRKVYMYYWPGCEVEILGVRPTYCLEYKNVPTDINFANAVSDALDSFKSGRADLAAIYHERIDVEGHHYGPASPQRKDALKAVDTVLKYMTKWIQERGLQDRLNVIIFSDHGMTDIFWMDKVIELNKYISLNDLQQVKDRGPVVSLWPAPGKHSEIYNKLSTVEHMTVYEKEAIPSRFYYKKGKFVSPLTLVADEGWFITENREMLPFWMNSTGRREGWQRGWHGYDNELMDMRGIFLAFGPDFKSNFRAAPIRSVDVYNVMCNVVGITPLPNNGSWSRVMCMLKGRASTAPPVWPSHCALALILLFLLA
Procedure, shortened: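 NPP6 from conditioned medium of HEK293 cells transiently transfected with human NPP6. Inhibitor at 10 μM in 1% DMSO. Substrate pNPPC at 10 mM in 100 mM Tris-HCl pH 9.0 with 500 mM NaCl and 0.05% Triton X-100, 37 °C. Absorbance read at 1 h, normalized to vehicle after cell-free-medium blank. Mean ± SD of ≥3 wells.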

[3] = molecular target: T3, Ectonucleotide pyrophosphatase/phosphodiesterase family member 7 (Homo sapiens) (UniProt Q6UWV6); test: Inhibition of NPP7 expressed in HEK293 cells assessed as para-nitrophenylphosphoryl choline hydrolysis; format: cell-based
T3 sequence (whole entry): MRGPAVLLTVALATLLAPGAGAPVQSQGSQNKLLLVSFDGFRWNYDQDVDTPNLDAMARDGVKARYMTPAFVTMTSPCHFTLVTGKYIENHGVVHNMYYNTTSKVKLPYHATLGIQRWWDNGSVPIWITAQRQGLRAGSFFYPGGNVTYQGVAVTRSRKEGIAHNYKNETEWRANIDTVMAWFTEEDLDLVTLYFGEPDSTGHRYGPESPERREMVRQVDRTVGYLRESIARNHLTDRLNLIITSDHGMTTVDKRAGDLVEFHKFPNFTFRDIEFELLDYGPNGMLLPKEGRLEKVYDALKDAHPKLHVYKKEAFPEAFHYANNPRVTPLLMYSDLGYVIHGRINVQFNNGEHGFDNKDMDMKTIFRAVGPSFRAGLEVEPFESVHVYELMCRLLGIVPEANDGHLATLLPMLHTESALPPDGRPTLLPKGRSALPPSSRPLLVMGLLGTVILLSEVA
Procedure, shortened: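 NPP7 from concentrated conditioned medium of transfected HEK293 cells (human NPP7). Inhibitor at 10 μM in 1% DMSO. Substrate pNPPC at […] in 50 mM Tris-HCl pH 8.5 with 150 mM NaCl and 10 mM taurocholic acid, no EDTA, 37 °C. Absorbance taken at 1 h, vehicle-normalized after blank. Mean ± SD of ≥3 wells.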

Autotaxin [4] = molecular target: T1, Autotaxin; test: Noncompetitive type inhibition of human autotaxin at free state isolated from MDA-MB-231 cells assessed as blockade of FS3 substrate hydrolysis by FRET assay; format: cell-based
Autotaxin [5] = molecular target: T1, Autotaxin; test: Competitive inhibition of human autotaxin at free state isolated from MDA-MB-231 cells assessed as blockade of FS3 substrate hydrolysis by FRET assay; format: cell-based

| SMILES | Ki (Autotaxin [1]) [µM] | Activity [2] | Activity [3] | Ki (Autotaxin [4]) [µM] | Ki (Autotaxin [5]) [µM] |
| --- | --- | --- | --- | --- | --- |
| CCn1cc(C(=O)O)c(=O)c2cnc(N3CCN(C(=S)Nc4ccc(C(F)(F)F)cc4)CC3)nc21 | 13.2 | inactive | inactive | 13.2 | – |
| CCn1cc(C(=O)O)c(=O)c2cnc(N3CCN(C(=S)Nc4cc(Cl)ccc4Cl)CC3)nc21 | – | inactive | inactive | – | – |
| CCn1cc(C(=O)O)c(=O)c2cnc(N3CCN(C(=S)Nc4ccc(I)cc4)CC3)nc21 | – | inactive | inactive | – | – |
| CCn1cc(C(=O)O)c(=O)c2cnc(N3CCN(C(=S)Nc4ccc(C)cc4)CC3)nc21 | – | inactive | inactive | – | – |
| CCn1cc(C(=O)O)c(=O)c2cnc(N3CCN(C(=S)Nc4cccc(C)c4)CC3)nc21 | – | inactive | inactive | – | 4.5 |
| CCn1cc(C(=O)O)c(=O)c2cnc(N3CCN(C(=S)Nc4cccc(Cl)c4)CC3)nc21 | – | inactive | inactive | – | – |
| CCn1cc(C(=O)O)c(=O)c2cnc(N3CCN(C(=S)Nc4cc(C)cc(C)c4)CC3)nc21 | – | inactive | inactive | – | 4.2 |
| CCn1cc(C(=O)O)c(=O)c2cnc(N3CCN(C(=S)Nc4cccc(F)c4)CC3)nc21 | – | inactive | inactive | – | – |
| CCn1cc(C(=O)O)c(=O)c2cnc(N3CCN(C(=S)Nc4cccc(C(F)(F)F)c4)CC3)nc21 | – | inactive | inactive | – | 0.7 |
| CCn1cc(C(=O)O)c(=O)c2cnc(N3CCN(C(=S)Nc4ccc(Cl)cc4)CC3)nc21 | – | inactive | inactive | – | 5.7 |
| CCn1cc(C(=O)O)c(=O)c2cnc(N3CCN(C(=S)Nc4cccc(OC)c4)CC3)nc21 | – | inactive | inactive | – | – |
| CCn1cc(C(=O)O)c(=O)c2cnc(N3CCN(C(=S)Nc4ccc5nsnc5c4)CC3)nc21 | – | inactive | inactive | – | 7.1 |
| CCn1cc(C(=O)O)c(=O)c2cnc(N3CCN(C(=S)Nc4cc(C(F)(F)F)cc(C(F)(F)F)c4)CC3)nc21 | – | inactive | inactive | – | 4 |
| CCn1cc(C(=O)O)c(=O)c2cnc(N3CCN(C(=S)Nc4cccc(I)c4)CC3)nc21 | – | inactive | inactive | – | – |
| CCn1cc(C(=O)O)c(=O)c2cnc(N3CCN(C(=S)Nc4ccc(F)cc4)CC3)nc21 | – | inactive | inactive | – | – |
| CCCCCCCCc1ccc(CCC(N)(CO)CCCP(=O)(O)O)cc1 (centres undefined) | – | – | – | 0.2 | – |

Reference: ChEMBL document CHEMBL1154760, “Optimization of a pipemidic acid autotaxin inhibitor” (J Med Chem, 2010)
